Experimental data of several laboratories.
Compare with care: the assays were run in different laboratories.
Target: Serine/threonine-protein kinase 35 (STK35, Homo sapiens, UniProt Q8TDR2)

CN(C)c1nccc(-c2cnn3ncccc23)n1 — remaining binding (binding; 1 µM): 100%
Cc1c[nH]c2nccc(Oc3c(F)cc(Nc4cc(Cl)nc(N)n4)cc3F)c12 — remaining binding (cell-free assay, competition with immobilised ligand; 0.1 µM): 94%
C[C@@H]1CCN(c2nccc(-c3cnn4ncccc34)n2)C1 — remaining binding (binding; 1 µM): 72%
O=C(NCCCN1CCOCC1)c1ccc(Nc2nccc(-c3cc4ccccc4s3)n2)cc1 — remaining binding (binding, competition with immobilised ligand; 1 µM): 92%
O=C(Nc1c[nH]nc1C(=O)NC1CCNCC1)c1cc(F)cc(F)c1 — remaining binding (binding, competition with immobilised ligand; 1 µM): 100%
CNC(=O)[C@@H]1CC[C@@H](n2c(-c3ccc4cnccc4c3)nc3ccc(C(=O)NCc4cccc(C(N)=O)c4)cc32)C1 — remaining binding (binding, competition with immobilised ligand; 1 µM): 98%
CN(CCCC(F)(F)F)c1nccc(-c2cnn3ncccc23)n1 — remaining binding (binding; 1 µM): 100%
FC(F)(F)Oc1cccc(-c2cnc3ccc(-c4ccncc4)nn23)c1 — remaining binding (binding, competition with immobilised ligand; 5 µM): 100%
CN1CCN(c2cnc3c(C4CCN(C(=O)c5ccc(OC(F)(F)F)cc5N)CC4)ncnc3c2)CC1 — remaining binding (cell-free assay, competition with immobilised ligand; 1 µM): 100%
O=C(c1ccc(Nc2ncc(Cl)c(-c3cc4ccccc4s3)n2)cc1)N1CCC(N2CCCC2)CC1 — remaining binding (binding, competition with immobilised ligand; 1 µM): 67%
N[C@H]1CCN(c2nccc(-c3cnn4ncccc34)n2)C1 — remaining binding (binding; 1 µM): 89%
Cc1nccc(COC(=O)N2C[C@@H]3[C@@H](CNC(=O)c4ccc5[nH]nnc5c4)[C@@H]3C2)n1 — remaining binding (cell-free assay, competition with immobilised ligand; 1 µM): 83%
Cc1cnc(Nc2ccc(C(=O)N3CCC(N4CCCC4)CC3)cc2)nc1-c1cc2ccccc2s1 — remaining binding (binding, competition with immobilised ligand; 1 µM): 79%
O=C(Nc1cccnn1)N1CCC(=Cc2cccc(Oc3ccc(C(F)(F)F)cn3)c2)CC1 — remaining binding (cell-free assay, competition with immobilised ligand; 1 µM): 100%
Cc1cnn2ncc(-c3ccnc(N(C)C)n3)c2c1 — remaining binding (binding; 1 µM): 100%
COc1cnc(Nc2cccc(S(N)(=O)=O)c2)nc1N1CCN(c2ccccc2)C(=O)C1 — remaining binding (binding, competition with immobilised ligand; 1 µM): 100%
CC1=C(C#N)[C@@H](c2ccc3[nH]nc(C)c3c2)C(C#N)=C(c2ccc(Cl)cc2)N1 — remaining binding (cell-free assay, competition with immobilised ligand; 1 µM): 100%
CN(C)c1ncc(F)c(-c2cnn3ncccc23)n1 — remaining binding (binding; 1 µM): 100%
CCC(=O)N[C@H]1CC[C@@H](C(=O)N(C)c2ccc(-c3nc4ccccc4o3)cc2)C1 — remaining binding (cell-free assay, competition with immobilised ligand; 1 µM): 88%
C=CC(=O)N1CCC(C(=O)NCC(=O)N2CCN(c3nc(-c4cnc(N)nc4C(F)F)nc(N4CCOCC4)n3)CC2)CC1 — remaining binding (binding, competition with immobilised ligand; 1 µM): 93%
COc1ccc2cc(OCC3(C(=O)O)CN(C(=O)c4ccc(F)cc4)C3)ccc2c1 — remaining binding (cell-free assay, competition with immobilised ligand; 1 µM): 100%
CC1CCCN1c1nccc(-c2cnn3ncccc23)n1 (stereo not shown) — remaining binding (binding; 1 µM): 88%
